Assay results taken from ChEMBL document CHEMBL4477191, “Haliclonadiamine Derivatives and 6-epi-Monanchorin from the Marine Sponge Halichondria panicea Collected at Iriomote Island” (J Nat Prod, 2016).
Counter-ions that a name gives are not always drawn. The source made the active and inactive calls. The calls are words filed in the database; no cut-off is given here.

Tests used:
Huh-7 = experiment: Cytotoxicity against human HuH7 cells assessed as reduction in cell viability after 72 hrs by WST-1 assay; assay type: functional, cell-based; settings: Huh-7, 72 h
In short: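 Cells seeded at 1 × 10^4 per well, cultured overnight, then exposed to compound for 72 h. WST-1 (0.5 mM) with 1-PMS (0.02 mM) in medium added for 60 min at 37 °C. Absorbance read at 438 nm, reference 620 nm. Viability expressed as percent of 0.1% EtOH-treated controls. IC50 reported.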

[1] = tested on: Mycolicibacterium smegmatis; experiment: Antimycobacterial activity against Mycobacterium smegmatis NBRC 3207 at 5 ug/disc after 2 days by paper disc method; assay type: functional; settings: NBRC 3207, 48 h, read-out: IZ
In short: (§1)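 Strain stored in 20% glycerol at −80 °C. Grown in Middlebrook 7H9 broth with 0.05% polysorbate 80, 0.5% glycerol and 10% OADC at 37 °C for 2 days, then adjusted to 1.0 × 10^6 CFU/mL and spread on the same medium with 1.5% agar. Samples in CH3OH dried onto 6 mm filter discs, incubated 37 °C for 2 days. Read-out is inhibition zone (mm). Streptomycin sulfate 5 μg/disc as positive control, CH3OH as negative control.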

[2] = tested on: Mycolicibacterium smegmatis; experiment: Antimycobacterial activity against Mycobacterium smegmatis NBRC 3207 at 10 ug/disc after 2 days by paper disc method; assay type: functional; settings: NBRC 3207, 48 h, read-out: IZ
In short: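 Paper disc diffusion. Strain kept in 20% glycerol at −80 °C, then grown 2 days at 37 °C in Middlebrook 7H9 broth with 0.05% polysorbate 80, 0.5% glycerol and 10% OADC. Adjusted to 1.0 × 10^6 CFU/mL and spread on the same medium with 1.5% agar. Sample in CH3OH dried onto 6 mm discs. Plates incubated 37 °C, 2 days. Inhibition zone read in mm. Streptomycin sulfate (5 μg/disc) positive control; CH3OH negative control.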

[3] = tested on: Mycolicibacterium smegmatis; experiment: Antimycobacterial activity against Mycobacterium smegmatis NBRC 3207 at 10 to 20 ug/disc after 2 days by paper disc method; assay type: functional, organism-based; in short: as §1

COc1cccc2c1C(=O)c1c(O)c3c(c(O)c1C2=O)C[C@@](O)(C(=O)CO)C[C@@H]3O[C@H]1C[C@H](N)[C@H](O)[C@H](C)O1 [DOXORUBICIN]
IC50 (Huh-7): 0.4 µM

CN[C@@H]1[C@H](O[C@H]2[C@H](O[C@H]3[C@H](O)[C@@H](O)[C@H](N=C(N)N)[C@@H](O)[C@@H]3N=C(N)N)O[C@@H](C)[C@]2(O)C=O)O[C@@H](CO)[C@H](O)[C@H]1O [STREPTOMYCIN SULFATE]
zone of inhibition at 5 µg/disc [1]: 30 mm

C1=C/[C@H]2[C@@H]3CCCC[C@H]3C[C@H]2NCCCN[C@@H]2C[C@@H]3CCCC[C@H]3[C@@H]2/C=C/1
zone of inhibition at 10 µg/disc [2]: 12 mm | IC50 (Huh-7): 3.9 µM

C1=C/[C@H]2[C@@H]3CCCC[C@H]3C[C@@H]2NCCCN[C@@H]2C[C@@H]3CCCC[C@H]3[C@@H]2/C=C/1 [HALICLONADIAMINE]
zone of inhibition at 10 µg/disc [2]: 16 mm | IC50 (Huh-7): 3.6 µM

CCCCC[C@H]1O[C@@H]2CC[C@H]1NC(=N)N2
IC50 (Huh-7): > 10 µM | inhibition [3]: inactive

C1=C\[C@H]2[C@@H]3CCCC[C@H]3C[C@H]2NCCCN[C@H]2C[C@@H]3CCCC[C@H]3[C@@H]2/C=C/1
zone of inhibition at 10 µg/disc [2]: 7 mm | IC50 (Huh-7): 6.7 µM

N[C@@H]1C[C@@H]2CCCC[C@H]2[C@@H]1/C=C/C=C\[C@H]1[C@@H]2CCCC[C@H]2C[C@@H]1N
zone of inhibition at 10 µg/disc [2]: 8 mm | IC50 (Huh-7): 7.2 µM

CCCCC[C@@H]1O[C@@H]2CC[C@H]1NC(=N)N2
IC50 (Huh-7): > 10 µM | inhibition [3]: inactive

C1=C\[C@H]2[C@@H]3CCCC[C@H]3C[C@@H]2NCCCN[C@@H]2C[C@@H]3CCCC[C@H]3[C@@H]2/C=C/1
zone of inhibition at 10 µg/disc [2]: 12 mm | IC50 (Huh-7): > 10 µM

N[C@@H]1C[C@@H]2CCCC[C@H]2[C@@H]1/C=C\C=C\[C@H]1[C@@H]2CCCC[C@H]2C[C@@H]1N
zone of inhibition at 10 µg/disc [2]: 7 mm | IC50 (Huh-7): 7.8 µM
